{"data": "Measured values from different studies", "target": "Mitogen-activated protein kinase kinase kinase kinase 3 (MAP4K3, Homo sapiens, UniProt Q8IVH8)", "Sequence (Q8IVH8 1-894, as in one of the studies)": "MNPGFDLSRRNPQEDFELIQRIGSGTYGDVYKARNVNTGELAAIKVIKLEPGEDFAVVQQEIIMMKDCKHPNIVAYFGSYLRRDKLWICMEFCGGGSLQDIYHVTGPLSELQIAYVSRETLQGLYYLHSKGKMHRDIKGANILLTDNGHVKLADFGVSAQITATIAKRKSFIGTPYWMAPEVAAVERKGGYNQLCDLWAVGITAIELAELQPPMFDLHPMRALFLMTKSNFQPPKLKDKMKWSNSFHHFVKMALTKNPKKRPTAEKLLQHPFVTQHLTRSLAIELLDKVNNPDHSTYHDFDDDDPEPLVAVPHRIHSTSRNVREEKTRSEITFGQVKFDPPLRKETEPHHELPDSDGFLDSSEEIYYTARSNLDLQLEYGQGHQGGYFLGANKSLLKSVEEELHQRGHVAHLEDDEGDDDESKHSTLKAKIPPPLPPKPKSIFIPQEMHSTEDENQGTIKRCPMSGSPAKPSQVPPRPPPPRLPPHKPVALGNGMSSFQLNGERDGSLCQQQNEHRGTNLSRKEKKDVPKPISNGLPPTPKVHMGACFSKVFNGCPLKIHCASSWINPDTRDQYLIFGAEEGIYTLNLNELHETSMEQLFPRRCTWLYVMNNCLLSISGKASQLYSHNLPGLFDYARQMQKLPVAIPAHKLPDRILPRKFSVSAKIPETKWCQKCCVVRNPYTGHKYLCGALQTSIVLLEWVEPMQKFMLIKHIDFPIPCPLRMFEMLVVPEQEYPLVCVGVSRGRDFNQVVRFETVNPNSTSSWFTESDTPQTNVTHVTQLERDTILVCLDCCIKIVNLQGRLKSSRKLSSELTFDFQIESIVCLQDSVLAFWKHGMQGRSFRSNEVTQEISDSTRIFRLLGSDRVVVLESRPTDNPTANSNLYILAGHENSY"}
{"assay": "cell-free assay", "conditions": "0.1 µM", "endpoint": "remaining signal", "value": "80%", "SMILES": "C1=C/COCc2cc(ccc2OCCN2CCCC2)Nc2nccc(n2)-c2cccc(c2)COC/1"}
{"assay": "binding, competition with immobilised ligand", "conditions": "0.5 µM", "endpoint": "remaining binding", "value": "81%", "SMILES": "CCCCC(=O)Nc1ccc(-c2ccc3ncn(CCC)c(=O)c3c2)cn1"}
{"assay": "binding, competition with immobilised ligand", "conditions": "1 µM", "endpoint": "remaining binding", "value": "100%", "SMILES": "Cc1ccc(NC(=O)c2ccnc(C(F)(F)F)c2)cc1-c1cc(OCCO)nc(N2CCOCC2)c1"}
{"assay": "binding", "conditions": "1 µM", "endpoint": "remaining binding", "value": "113%", "SMILES": "COc1ccc2oc(-c3ccc4nc(N)oc4c3)c/c(=N\\c3ccccc3NC(=O)CCN)c2c1"}
{"assay": "enzyme activity, inhibitor", "conditions": "1 µM", "endpoint": "inhibition", "value": "77%", "SMILES": "CO[C@@H]1[C@H](N(C)C(=O)c2ccccc2)C[C@H]2O[C@]1(C)n1c3ccccc3c3c4c(c5c6ccccc6n2c5c31)C(=O)NC4"}
{"assay": "binding, competition with immobilised ligand", "conditions": "1 µM", "endpoint": "remaining binding", "value": "100%", "SMILES": "C[C@H]1CC[C@H](n2c3cnccc3c3cnc(Nc4ccc5c(n4)CCN(C(=O)CO)C5)nc32)CC1"}
{"assay": "enzyme activity, inhibitor", "conditions": "1 µM", "endpoint": "inhibition", "value": "14%", "SMILES": "C=CC(=O)N1CCC([C@@H]2CCNc3c(C(N)=O)c(-c4ccc(Oc5ccccc5)cc4)nn32)CC1"}
{"assay": "enzyme activity, inhibitor", "conditions": "0.2 µM", "endpoint": "inhibition", "value": "45.4%", "SMILES": "C#Cc1cc(-c2cc(Nc3nc(N[C@@H](C)c4ccc(F)cn4)ncc3Cl)n[nH]2)ccc1C=O"}
